Assay [1] has as its target T1, CNGA3 RR-EE (R643E, R646E) channels (Homo sapiens, UniProt Q16281, R643E/R646E).
T1 sequence (Q16281 1-694 R643E/R646E): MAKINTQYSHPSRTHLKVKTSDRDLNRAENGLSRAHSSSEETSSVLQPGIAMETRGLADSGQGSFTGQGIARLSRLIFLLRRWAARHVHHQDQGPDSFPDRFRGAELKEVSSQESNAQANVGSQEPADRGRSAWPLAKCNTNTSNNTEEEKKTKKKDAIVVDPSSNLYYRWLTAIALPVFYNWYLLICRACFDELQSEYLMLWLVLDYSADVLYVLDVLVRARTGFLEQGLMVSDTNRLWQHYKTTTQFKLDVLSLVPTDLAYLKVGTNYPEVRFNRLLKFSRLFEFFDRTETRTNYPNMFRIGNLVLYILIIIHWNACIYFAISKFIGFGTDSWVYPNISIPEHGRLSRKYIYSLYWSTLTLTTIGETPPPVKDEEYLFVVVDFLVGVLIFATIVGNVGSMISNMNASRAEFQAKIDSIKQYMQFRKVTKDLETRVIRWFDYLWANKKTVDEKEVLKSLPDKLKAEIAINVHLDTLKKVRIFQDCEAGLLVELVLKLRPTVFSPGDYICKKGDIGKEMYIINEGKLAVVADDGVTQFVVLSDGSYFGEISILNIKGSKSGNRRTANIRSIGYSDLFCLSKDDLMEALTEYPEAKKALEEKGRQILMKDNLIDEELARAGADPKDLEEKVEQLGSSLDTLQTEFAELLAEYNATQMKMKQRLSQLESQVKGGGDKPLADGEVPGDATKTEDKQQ
As to the kind of experiment: Inside-out patch clamp, CNGA3 RR-EE. Format: biochemical.

The target of assay [2] is CNGA3 ΔN (51-107), 613X channels (Homo sapiens, UniProt Q16281, DEL51-107). Kind of assay: Inside-out patch clamp, CNGA3 ΔN. Format: biochemical. In general terms: In patch-clamp work, channel activity is measured electrically.
Assay [3] has as its target T2, A3-N7R-A,RR-QQ+B3 channels (Homo sapiens, UniProt Q16281+Q9NQW8, R101A/R103A/R643Q/R646Q/R72A/R75A/R81A/R82A/R86A).
T2 sequence (Q16281 1-694 R72A/R75A/R81A/R82A/R86A/R101A/R103A/R643Q/R646Q): T1 sequence (Q16281 1-694 R643E/R646E) with R72A, R75A, R81A, R82A, R86A, R101A, R103A, E643Q, E646Q
T2 sequence (Q9NQW8 1-809): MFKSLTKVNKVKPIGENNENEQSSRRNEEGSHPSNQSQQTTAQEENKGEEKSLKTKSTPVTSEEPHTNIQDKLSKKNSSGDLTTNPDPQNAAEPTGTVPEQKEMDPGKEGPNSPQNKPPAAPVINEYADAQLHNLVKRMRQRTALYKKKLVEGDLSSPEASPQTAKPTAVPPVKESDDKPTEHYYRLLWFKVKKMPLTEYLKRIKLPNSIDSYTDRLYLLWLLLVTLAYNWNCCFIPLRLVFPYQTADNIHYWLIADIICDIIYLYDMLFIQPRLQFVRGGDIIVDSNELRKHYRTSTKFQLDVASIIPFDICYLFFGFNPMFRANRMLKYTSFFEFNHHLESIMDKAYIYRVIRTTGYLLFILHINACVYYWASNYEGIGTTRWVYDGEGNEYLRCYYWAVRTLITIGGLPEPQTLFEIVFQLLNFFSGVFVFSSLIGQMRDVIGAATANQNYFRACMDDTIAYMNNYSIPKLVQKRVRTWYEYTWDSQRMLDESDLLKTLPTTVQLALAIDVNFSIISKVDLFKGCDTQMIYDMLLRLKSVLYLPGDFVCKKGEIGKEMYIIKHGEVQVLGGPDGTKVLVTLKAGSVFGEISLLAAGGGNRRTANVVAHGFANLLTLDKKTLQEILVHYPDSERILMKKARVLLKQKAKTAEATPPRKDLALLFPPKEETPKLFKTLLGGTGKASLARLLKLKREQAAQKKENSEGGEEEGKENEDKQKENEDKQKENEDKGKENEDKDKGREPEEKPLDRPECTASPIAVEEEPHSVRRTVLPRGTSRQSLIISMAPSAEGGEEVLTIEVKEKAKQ
As to the kind of experiment: Inside-out patch clamp, A3-N7R-A,RR-QQ+B3. Format: biochemical. The method, boiled down:
(§1)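 Subunit cRNAs (~20 ng, B in excess over A) injected into stage IV Xenopus oocytes; inside-out patches 2–7 d later, 20–22°C, symmetric 130 mM NaCl, 0.2 mM EDTA, 3 mM Hepes pH 7.2. Heteromer formation checked by 25 µM l-cis-diltiazem with 1 mM cGMP. diC8 phosphoinositides applied intracellularly in phosphatase-inhibitor cocktail. cGMP dose–response at +80 mV, leak-subtracted, Hill fit before/after for K1/2; mean ± SEM.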

In assay [4] the target is CNGA3 with CNGB1 channels (Homo sapiens, UniProt Q14028+Q16281). As to the kind of experiment: Inside-out patch clamp, CNGA3 with CNGB1. Format: biochemical. Particulars: 1 µM PIP3. In outline:
as §1

In assay [5] the test system is tandem A3//N7R-A,613X heterodimer channels. Kind of assay: Inside-out patch clamp, A3 WT//A3 N7R-A,613X tandem dimers. Format: biochemical, human. As to conditions: from K1/2 and h before and after PIP3.
Where [6] appears, read: read-out: K1/2 cGMP, +80 mV, no PIPn.

Positions count from the first letter of the chain named.

Data on 2 compounds can be found in publication PMC3607822 (The Journal of General Physiology, 2013).

One may read the Hill coefficient as a measure of the steepness of the concentration-response curve.

Regarding `Nc1nc2c(ncn2[C@@H]2O[C@@H]3COP(=O)(O)O[C@H]3[C@H]2O)c(=O)[nH]1` [cGMP, cyclic guanosine monophosphate], the Hill coefficient in assay [1] (cGMP activation) is 1.95 ± 0.05 (4); in assay [2] (cGMP activation), 1.90 ± 0.06 (4). In addition, the figures for the EC50 in assay [1] (setting [6]) and in assay [2] (setting [6]) were 8.29 ± 0.47 µM and 11.1 ± 2.28 µM, respectively. The “Po max cGMP” value in assay [1] (saturating cGMP) is 0.93 ± 0.03 (4).

For the compound “phosphatidylinositol (3,4,5)-trisphosphate [PIP3]”, the “regulation of apparent cGMP affinity” value in assay [3] (10 µM PIP2 or 1 µM PIP3) is recorded as “insensitive to regulation”. Further, in assay [3] (10 µM PIP3), the “percent change in K1/2 cGMP caused by PIP3” value is on record as 2 ± 8%. The “regulation of K1/2 cGMP by PIP3” value in assay [4] was “PIP3-sensitive”. The “change in the energetics of channel opening produced by PIP3 (ΔΔG)” value in assay [5] was 5.4 ± 0.33 kJ/mol.
